Results taken from ChEMBL document CHEMBL4118097, “Selective Inhibitors of Dual Leucine Zipper Kinase (DLK, MAP3K12) with Activity in a Model of Alzheimer's Disease” (J Med Chem, 2017).

Assays:
[1] = biological target: Serine/threonine-protein kinase Sgk3 (Homo sapiens) (UniProt Q96BR1); test: Inhibition of recombinant full length GST-tagged human SGK3 catalytic domain (87 to 496 residues) expressed in baculovirus expression system at 1 uM by FRET assay relative to control
How it was run: (§1)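 Single-concentration screen at 1 μM in Life Technologies SelectScreen, across a 220-kinase panel. Z′-LYTE format measures phosphorylation of a labeled peptide by FRET. Results are reported as percent inhibition.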

[2] = biological target: Mitogen-activated protein kinase kinase kinase 11 (Homo sapiens, UniProt Q16584); test: Inhibition of recombinant human full length GST-tagged MLK3 expressed in baculovirus expression system by FRET assay
[3] = biological target: Ribosomal protein S6 kinase alpha-5 (Homo sapiens) (UniProt O75582); test: Inhibition of recombinant full length GST-tagged human MSK1 expressed in baculovirus at 1 uM by FRET assay relative to control; how it was run: as §1
[4] = biological target: Muscarinic acetylcholine receptor M3 (Homo sapiens) (UniProt P20309); test: Binding affinity to recombinant human M3 acetylcholine receptor at 10 uM relative to control
How it was run: (§2)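 Broad radioligand-binding and enzyme screening panel covering 42 targets (biogenic amine and neuropeptide receptors, ion channels, neurotransmitter transporters, acetylcholinesterase). Single test concentration of 10 μM. Results expressed as binding relative to control, with a hit defined as >50% of control.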

[5] = biological target: Focal adhesion kinase 1 (Homo sapiens) (UniProt Q05397); test: Inhibition of recombinant full length GST-tagged human FAK expressed in baculovirus expression system at 1 uM by FRET assay relative to control; how it was run: as §1
[6] = biological target: Proto-oncogene tyrosine-protein kinase receptor Ret (Homo sapiens) (UniProt P07949); test: Inhibition of recombinant N-terminal GST-tagged human Ret cytoplasmic domain (658 to 1114 residues) expressed in baculovirus expression system at 1 uM by FRET assay relative to control; how it was run: as §1
[7] = biological target: Dual specificity mitogen-activated protein kinase kinase 1 (Homo sapiens) (UniProt Q02750); test: Inhibition of recombinant full length His-tagged human MEK1 expressed in baculovirus expression system at 1 uM by FRET assay relative to control
Chain of Dual specificity mitogen-activated protein kinase kinase 1 (Homo sapiens) (Q02750 whole entry, the tested form may be a part): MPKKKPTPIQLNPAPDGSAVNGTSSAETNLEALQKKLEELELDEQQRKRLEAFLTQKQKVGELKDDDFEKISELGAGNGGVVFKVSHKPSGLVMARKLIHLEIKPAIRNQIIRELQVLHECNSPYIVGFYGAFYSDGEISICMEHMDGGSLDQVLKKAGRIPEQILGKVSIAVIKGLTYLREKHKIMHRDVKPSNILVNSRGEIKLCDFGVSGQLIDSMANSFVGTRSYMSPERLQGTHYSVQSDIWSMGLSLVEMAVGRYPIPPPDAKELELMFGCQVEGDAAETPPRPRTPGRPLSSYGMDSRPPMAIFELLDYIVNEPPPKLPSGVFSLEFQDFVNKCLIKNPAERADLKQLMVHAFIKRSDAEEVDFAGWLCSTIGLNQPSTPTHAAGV

[8] = biological target: Ephrin type-A receptor 8 (Homo sapiens) (UniProt P29322); test: Inhibition of recombinant GST-tagged human EphA8 cytoplasmic domain expressed in baculovirus expression system at 1 uM by FRET assay relative to control
Chain of Ephrin type-A receptor 8 (Homo sapiens) (P29322 whole entry, the tested form may be a part): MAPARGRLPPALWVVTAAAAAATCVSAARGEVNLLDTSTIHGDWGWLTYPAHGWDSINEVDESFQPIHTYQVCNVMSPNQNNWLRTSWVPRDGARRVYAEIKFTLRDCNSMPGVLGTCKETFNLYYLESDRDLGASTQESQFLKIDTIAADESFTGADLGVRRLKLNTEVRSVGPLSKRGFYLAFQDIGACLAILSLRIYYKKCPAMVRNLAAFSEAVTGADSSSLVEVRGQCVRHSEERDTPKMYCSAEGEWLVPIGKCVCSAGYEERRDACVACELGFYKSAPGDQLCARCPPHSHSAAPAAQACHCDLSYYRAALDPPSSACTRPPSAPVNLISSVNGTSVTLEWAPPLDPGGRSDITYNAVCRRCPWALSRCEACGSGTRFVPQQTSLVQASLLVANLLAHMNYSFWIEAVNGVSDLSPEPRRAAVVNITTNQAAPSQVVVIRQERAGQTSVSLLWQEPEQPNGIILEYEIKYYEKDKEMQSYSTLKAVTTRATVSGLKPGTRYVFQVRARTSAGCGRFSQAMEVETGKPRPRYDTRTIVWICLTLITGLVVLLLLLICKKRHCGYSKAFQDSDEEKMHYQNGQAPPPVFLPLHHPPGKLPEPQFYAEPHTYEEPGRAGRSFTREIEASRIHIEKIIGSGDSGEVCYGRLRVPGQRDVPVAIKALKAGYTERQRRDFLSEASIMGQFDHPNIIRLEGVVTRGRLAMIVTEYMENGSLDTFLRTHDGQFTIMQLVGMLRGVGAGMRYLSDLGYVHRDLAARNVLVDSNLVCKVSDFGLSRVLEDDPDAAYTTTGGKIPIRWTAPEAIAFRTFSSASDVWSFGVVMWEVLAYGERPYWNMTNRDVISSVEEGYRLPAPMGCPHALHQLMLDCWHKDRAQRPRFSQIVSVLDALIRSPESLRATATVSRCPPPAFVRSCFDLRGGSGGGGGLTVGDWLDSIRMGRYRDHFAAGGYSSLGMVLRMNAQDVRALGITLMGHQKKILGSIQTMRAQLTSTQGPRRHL
How it was run: (§3)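 Single-point screen at 1 μM compound in a 220-kinase panel run by Life Technologies (SelectScreen). Z′-LYTE format: phosphorylation of a labeled peptide substrate read by FRET. Values are reported as percent inhibition.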

[9] = biological target: Cyclin-dependent kinase 5/CDK5 activator 1 (Homo sapiens) (UniProt Q00535+Q15078); test: Inhibition of recombinant full length His/GST-tagged human CDK5/p25 expressed in baculovirus expression system at 1 uM by FRET assay relative to control
[10] = biological target: Tyrosine-protein kinase Yes (Homo sapiens) (UniProt P07947); test: Inhibition of recombinant full length GST-tagged human Yes expressed in baculovirus expression system at 1 uM by FRET assay relative to control
Chain of Tyrosine-protein kinase Yes (Homo sapiens) (P07947 2-543 limits assumed): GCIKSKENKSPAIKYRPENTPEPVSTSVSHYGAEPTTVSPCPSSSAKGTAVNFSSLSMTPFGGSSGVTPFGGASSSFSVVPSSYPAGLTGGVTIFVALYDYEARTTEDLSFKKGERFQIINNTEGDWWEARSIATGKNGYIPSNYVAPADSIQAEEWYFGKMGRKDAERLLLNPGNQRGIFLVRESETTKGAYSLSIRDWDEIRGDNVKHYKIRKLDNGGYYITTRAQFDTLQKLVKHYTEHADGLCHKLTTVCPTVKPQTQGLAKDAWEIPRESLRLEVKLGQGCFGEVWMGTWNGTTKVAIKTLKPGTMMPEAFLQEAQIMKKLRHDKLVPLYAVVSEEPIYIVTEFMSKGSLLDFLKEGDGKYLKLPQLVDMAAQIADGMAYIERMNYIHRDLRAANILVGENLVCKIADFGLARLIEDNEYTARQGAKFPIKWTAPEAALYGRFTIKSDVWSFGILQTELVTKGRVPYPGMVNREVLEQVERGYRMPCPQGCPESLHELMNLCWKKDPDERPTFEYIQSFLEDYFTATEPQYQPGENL

[11] = biological target: Phosphorylase b kinase gamma catalytic chain, skeletal muscle/heart isoform (Homo sapiens) (UniProt Q16816); test: Inhibition of recombinant full length GST-tagged human PHKgamma1 expressed in baculovirus expression system at 1 uM by FRET assay relative to control; how it was run: as §1
[12] = biological target: Tyrosine-protein kinase receptor UFO (Homo sapiens) (UniProt P30530); test: Inhibition of recombinant His-tagged human AXL (473 to end residues) cytoplasmic domain expressed in insect cells at 1 uM by FRET assay relative to control; how it was run: as §3
[13] = biological target: Misshapen-like kinase 1 (Homo sapiens) (UniProt Q8N4C8); test: Inhibition of recombinant human GST-tagged MINK1 expressed in baculovirus at 1 uM by FRET assay relative to control
[14] = biological target: Dual specificity tyrosine-phosphorylation-regulated kinase 1A (Homo sapiens) (UniProt Q13627); test: Inhibition of full length recombinant GST-tagged human DYRK1A expressed in baculovirus expression system at 1 uM by FRET assay relative to control
[15] = biological target: Ribosomal protein S6 kinase alpha-3 (Homo sapiens) (UniProt P51812); test: Inhibition of recombinant full length His-tagged human RSK2 expressed in baculovirus expression system at 1 uM by FRET assay relative to control
[16] = biological target: Tyrosine-protein kinase FRK (Homo sapiens) (UniProt P42685); test: Inhibition of recombinant full length GST-tagged human FRK cytoplasmoic domain expressed in baculovirus expression system at 1 uM by FRET assay relative to control; how it was run: as §1
[17] = biological target: Dual specificity protein kinase CLK1 (Homo sapiens) (UniProt P49759); test: Inhibition of recombinant human GST-tagged CLK1 catalytic domain(129 to 484 residues)expressed in Escherichia coli at 1 uM by FRET assay relative to control
[18] = biological target: Angiopoietin-1 receptor (Homo sapiens) (UniProt Q02763); test: Inhibition of recombinant GST-tagged human Tie2 cytoplasmic domain (817 to 1101 residues) expressed in baculovirus expression system at 1 uM by FRET assay relative to control; how it was run: as §3
Homo sapiens = organism: Homo sapiens; test: Binding affinity to sodium channel site 2 (unknown origin) receptor at 10 uM relative to control; how it was run: as §2
[19] = biological target: Substance-P receptor (Homo sapiens) (UniProt P25103); test: Binding affinity to recombinant human NK1 receptor at 10 uM relative to control; how it was run: as §2
[20] = biological target: Proto-oncogene tyrosine-protein kinase ROS (Homo sapiens) (UniProt P08922); test: Inhibition of recombinant GST-tagged human Ros cytoplasmic domain expressed in baculovirus expression system at 1 uM by FRET assay relative to control; how it was run: as §3
Chain of Proto-oncogene tyrosine-protein kinase ROS (Homo sapiens) (P08922 whole entry, the tested form may be a part): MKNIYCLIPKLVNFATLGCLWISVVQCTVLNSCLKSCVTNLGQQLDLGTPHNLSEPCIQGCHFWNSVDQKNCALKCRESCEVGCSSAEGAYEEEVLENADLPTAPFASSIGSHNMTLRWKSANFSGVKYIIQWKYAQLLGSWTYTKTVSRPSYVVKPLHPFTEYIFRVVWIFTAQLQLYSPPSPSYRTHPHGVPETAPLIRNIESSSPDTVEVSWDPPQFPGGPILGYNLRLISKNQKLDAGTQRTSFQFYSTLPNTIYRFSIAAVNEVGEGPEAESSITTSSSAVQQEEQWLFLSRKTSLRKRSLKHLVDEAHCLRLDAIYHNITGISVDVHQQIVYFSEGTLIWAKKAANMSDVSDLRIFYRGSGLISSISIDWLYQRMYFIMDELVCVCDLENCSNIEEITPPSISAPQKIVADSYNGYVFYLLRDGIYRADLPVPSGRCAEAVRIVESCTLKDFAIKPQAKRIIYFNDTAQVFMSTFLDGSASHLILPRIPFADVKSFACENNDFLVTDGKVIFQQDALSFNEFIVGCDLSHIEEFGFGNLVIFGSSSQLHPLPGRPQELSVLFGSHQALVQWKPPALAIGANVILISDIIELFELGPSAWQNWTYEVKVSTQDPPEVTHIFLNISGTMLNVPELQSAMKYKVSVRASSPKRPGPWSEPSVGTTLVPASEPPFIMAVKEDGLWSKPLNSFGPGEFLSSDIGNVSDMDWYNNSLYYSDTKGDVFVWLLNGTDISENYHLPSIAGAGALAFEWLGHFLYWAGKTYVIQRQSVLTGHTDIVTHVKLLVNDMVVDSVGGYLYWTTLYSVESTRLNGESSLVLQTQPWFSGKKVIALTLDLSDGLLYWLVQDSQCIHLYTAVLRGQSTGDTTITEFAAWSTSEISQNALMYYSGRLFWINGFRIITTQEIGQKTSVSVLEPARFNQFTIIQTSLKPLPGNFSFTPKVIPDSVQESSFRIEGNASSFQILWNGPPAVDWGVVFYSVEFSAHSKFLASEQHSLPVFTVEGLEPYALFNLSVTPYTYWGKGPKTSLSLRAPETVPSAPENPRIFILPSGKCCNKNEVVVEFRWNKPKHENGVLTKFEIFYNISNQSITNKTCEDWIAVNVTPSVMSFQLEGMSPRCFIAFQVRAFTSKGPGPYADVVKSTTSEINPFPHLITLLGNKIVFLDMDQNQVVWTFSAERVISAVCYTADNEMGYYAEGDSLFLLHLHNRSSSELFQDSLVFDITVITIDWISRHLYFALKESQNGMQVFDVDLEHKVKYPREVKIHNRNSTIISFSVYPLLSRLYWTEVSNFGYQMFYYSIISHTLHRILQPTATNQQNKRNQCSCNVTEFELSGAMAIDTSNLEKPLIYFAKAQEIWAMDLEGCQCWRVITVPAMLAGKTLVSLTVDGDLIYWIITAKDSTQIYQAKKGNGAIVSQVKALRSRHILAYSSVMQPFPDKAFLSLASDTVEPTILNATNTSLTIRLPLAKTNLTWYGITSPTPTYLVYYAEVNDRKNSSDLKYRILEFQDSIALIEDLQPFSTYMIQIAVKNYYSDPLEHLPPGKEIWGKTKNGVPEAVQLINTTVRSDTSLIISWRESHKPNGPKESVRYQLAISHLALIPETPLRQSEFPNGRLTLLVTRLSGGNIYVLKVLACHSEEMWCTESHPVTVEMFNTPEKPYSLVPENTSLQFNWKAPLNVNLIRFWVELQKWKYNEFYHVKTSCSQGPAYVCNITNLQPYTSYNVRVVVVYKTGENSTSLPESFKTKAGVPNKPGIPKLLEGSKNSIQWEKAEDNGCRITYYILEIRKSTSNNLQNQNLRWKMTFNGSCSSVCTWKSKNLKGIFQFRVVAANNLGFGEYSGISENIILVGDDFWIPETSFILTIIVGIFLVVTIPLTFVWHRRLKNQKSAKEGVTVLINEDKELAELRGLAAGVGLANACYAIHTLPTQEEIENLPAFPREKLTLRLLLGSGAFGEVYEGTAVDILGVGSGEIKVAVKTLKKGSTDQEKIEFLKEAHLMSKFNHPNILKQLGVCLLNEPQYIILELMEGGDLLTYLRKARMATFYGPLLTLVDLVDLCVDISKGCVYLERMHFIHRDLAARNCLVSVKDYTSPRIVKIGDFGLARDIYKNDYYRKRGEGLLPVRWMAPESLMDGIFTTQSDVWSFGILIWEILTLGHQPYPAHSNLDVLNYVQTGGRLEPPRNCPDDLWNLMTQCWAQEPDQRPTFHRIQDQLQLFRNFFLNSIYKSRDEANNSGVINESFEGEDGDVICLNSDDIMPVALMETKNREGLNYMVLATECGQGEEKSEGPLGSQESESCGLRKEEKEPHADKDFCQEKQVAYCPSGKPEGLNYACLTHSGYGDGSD

[21] = biological target: Protein kinase C eta type (Homo sapiens) (UniProt P24723); test: Inhibition of PKCeta (unknown origin) at 1 uM by FRET assay relative to control
[22] = biological target: PAS domain-containing serine/threonine-protein kinase (Homo sapiens) (UniProt Q96RG2); test: Inhibition of recombinant GST-tagged human PASK catalytic domain expressed in baculovirus expression system at 1 uM by FRET assay relative to control; how it was run: as §3
[23] = biological target: Serine/threonine-protein kinase BRSK1 (Homo sapiens) (UniProt Q8TDC3); test: Inhibition of recombinant full length GST-tagged human BrSK1 expressed in baculovirus expression system at 1 uM by FRET assay relative to control; how it was run: as §1
Chain of Serine/threonine-protein kinase BRSK1 (Homo sapiens) (Q8TDC3 whole entry): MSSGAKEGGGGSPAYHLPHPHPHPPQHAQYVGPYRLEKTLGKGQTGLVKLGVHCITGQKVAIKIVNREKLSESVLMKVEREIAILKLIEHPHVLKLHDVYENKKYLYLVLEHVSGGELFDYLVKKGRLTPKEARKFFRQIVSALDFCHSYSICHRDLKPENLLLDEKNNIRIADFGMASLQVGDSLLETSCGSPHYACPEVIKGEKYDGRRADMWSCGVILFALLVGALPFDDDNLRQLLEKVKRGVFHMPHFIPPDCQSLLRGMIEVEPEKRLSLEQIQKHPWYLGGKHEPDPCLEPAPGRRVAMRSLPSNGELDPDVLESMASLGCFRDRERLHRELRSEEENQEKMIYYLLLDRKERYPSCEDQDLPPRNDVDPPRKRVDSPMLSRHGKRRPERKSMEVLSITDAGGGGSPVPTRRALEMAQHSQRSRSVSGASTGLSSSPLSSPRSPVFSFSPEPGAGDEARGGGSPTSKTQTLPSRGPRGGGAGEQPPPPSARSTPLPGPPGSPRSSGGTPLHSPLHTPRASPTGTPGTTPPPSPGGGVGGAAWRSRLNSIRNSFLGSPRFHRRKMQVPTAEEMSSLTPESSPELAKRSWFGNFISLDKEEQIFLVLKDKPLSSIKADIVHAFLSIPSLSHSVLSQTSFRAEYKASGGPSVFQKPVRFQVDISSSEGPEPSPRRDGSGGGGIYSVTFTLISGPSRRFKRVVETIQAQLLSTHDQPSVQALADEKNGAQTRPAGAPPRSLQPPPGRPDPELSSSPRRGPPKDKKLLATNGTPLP

[24] = biological target: Calcium/calmodulin-dependent protein kinase type II subunit beta (Homo sapiens) (UniProt Q13554); test: Inhibition of recombinant full length His-tagged human CaMK2beta expressed in baculovirus expression system at 1 uM by FRET assay relative to control
[25] = biological target: Testis-specific serine/threonine-protein kinase 1 (Homo sapiens) (UniProt Q9BXA7); test: Inhibition of recombinant full length His-tagged human TSSK1 expressed in baculovirus expression system at 1 uM by FRET assay relative to control
[26] = biological target: Mitogen-activated protein kinase kinase kinase 8 (Homo sapiens) (UniProt P41279); test: Inhibition of recombinant GST-tagged human Cot catalytic domain (30 to 397 residues) expressed in baculovirus expression system at 1 uM by FRET assay relative to control

Row | Structure (SMILES) | inhibition [1] | IC50 [2] | inhibition [3] | Activity [4] | inhibition [5] | inhibition [6] | inhibition [7] | inhibition [8] | inhibition [9] | inhibition [10] | inhibition [11] | inhibition [12] | inhibition [13] | inhibition [14] | inhibition [15] | inhibition [16] | inhibition [17] | inhibition [18] | Activity (Homo sapiens) | Activity [19] | other results
1 | CC(C)n1nc(-c2cnc(N)c(OC(F)(F)F)c2)cc1[C@H]1[C@@H]2CN(C3COC3)C[C@@H]21 | 6.1% | > 10 µM | 7.2% | > 50% | 11.1% | 9.1% | 14.8% | 8.7% | -0.8% | 15.8% | 4% | 40.7% | 33.3% | 7% | 2.8% | 14.4% | 1.8% | 13.7% | > 50% | > 50% | inhibition [20]: 37%; inhibition [21]: 1.7%; inhibition [22]: -0.6%; inhibition [23]: 5.8%; inhibition [24]: 10.6%; inhibition [25]: 9.4%; inhibition [26]: 14.3%
2 | Nc1ncc(-c2cc([C@H]3[C@@H]4CN(C5COC5)C[C@@H]43)n(CC3CC3)n2)cc1C(F)(F)F | -0.1% | > 10 µM | 1.9% | > 50% | 10.4% | 17.7% | 0% | 18.6% | 9.6% | 29.8% | 3% | 57.4% | 12% | 3.9% | 2% | 19.7% | 2.1% | 4.6% | > 50% | > 50% | inhibition [20]: 40.1%; inhibition [21]: -3.9%; inhibition [22]: 4.5%; inhibition [23]: -0.3%; inhibition [24]: 1.6%; inhibition [25]: 11.5%; inhibition [26]: 3.4%
